Experimental data published in ChEMBL document CHEMBL1123859, “Substituted arylmethyl phenyl ethers. 1. A novel series of 5-lipoxygenase inhibitors and leukotriene antagonists” (J Med Chem, 1987).

What was measured:
Cavia porcellus [1] = species: Cavia porcellus; experiment: Percent inhibition of LTC4-induced contraction in guinea pig parenchymal strip test, at a concentration of 30 uM; assay type: functional
Procedure, shortened: (§1)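 Guinea pig lung parenchymal strips were held in a tissue bath. Repeated 1 μM histamine challenges gave a control response used to normalize all later responses. Compounds were first checked at 30 μM alone for intrinsic activity. After preincubation (usually 5 min), strips were challenged with 0.2 nM LTC4. Inhibition of the contraction was scored, and 20% or less counted as ineffective.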

[2] = molecular target: T1, Polyunsaturated fatty acid 5-lipoxygenase (Rattus norvegicus) (UniProt P12527); experiment: IC50 for inhibition of rat neutrophil 5-lipoxygenase (5-LO)
T1 sequence (whole entry): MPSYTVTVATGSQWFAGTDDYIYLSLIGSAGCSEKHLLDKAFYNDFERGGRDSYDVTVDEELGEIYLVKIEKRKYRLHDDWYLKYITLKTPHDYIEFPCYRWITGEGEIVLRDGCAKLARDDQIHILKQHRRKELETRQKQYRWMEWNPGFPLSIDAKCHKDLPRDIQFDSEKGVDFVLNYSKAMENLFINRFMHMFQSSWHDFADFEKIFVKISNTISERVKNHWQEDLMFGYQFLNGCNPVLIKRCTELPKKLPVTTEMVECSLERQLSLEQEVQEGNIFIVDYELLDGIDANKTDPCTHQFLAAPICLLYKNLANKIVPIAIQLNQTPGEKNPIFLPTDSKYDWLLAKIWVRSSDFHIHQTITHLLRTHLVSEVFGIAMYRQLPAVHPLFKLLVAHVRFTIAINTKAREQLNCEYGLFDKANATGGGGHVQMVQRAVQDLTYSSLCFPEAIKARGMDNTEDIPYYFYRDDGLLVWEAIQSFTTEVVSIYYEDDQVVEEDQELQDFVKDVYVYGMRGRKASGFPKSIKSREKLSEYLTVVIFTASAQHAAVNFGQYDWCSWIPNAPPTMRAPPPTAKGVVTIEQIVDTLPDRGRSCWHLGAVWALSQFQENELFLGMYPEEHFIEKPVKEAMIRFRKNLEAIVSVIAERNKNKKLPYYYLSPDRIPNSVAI

Cavia porcellus [3] = species: Cavia porcellus; experiment: Percent inhibition of LTC4-induced contraction in guinea pig parenchymal strip test, at a concentration of 100 uM; assay type: functional; procedure, shortened: as §1
[4] = molecular target: T2, Polyunsaturated fatty acid 5-lipoxygenase (Rattus norvegicus, UniProt P12527); experiment: Inhibition of rat neutrophil 5- Lipoxygenase (5-LO),; details: read-out: I50
T2 sequence (P12527 whole entry): T1 sequence (whole entry)
Procedure, shortened: (§2)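 Approximately 2 × 10^6 glycogen-elicited rat neutrophils in buffer were incubated for 3 min with 4 μM [14C]arachidonic acid and 0.8 μM calcium ionophore A23187. Net 5-HETE was taken as the cell-containing control minus the buffer-only blank. […] Each assay was run in triplicate.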

Cavia porcellus [5] = species: Cavia porcellus; experiment: Percent inhibition of LTC4-induced contraction in guinea pig parenchymal strip test, at a concentration of 40 uM; assay type: functional; procedure, shortened: as §1
[6] = molecular target: T2, Polyunsaturated fatty acid 5-lipoxygenase; experiment: Inhibition of rat neutrophil 5- Lipoxygenase (5-LO); details: read-out: I50
Procedure, shortened: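 Approximately 2 × 10^6 glycogen-elicited rat neutrophils in buffer were incubated for 3 min with 4 μM [14C]arachidonic acid and 0.8 μM calcium ionophore A23187. Net 5-HETE was taken as the cell-containing control minus the buffer-only blank. Each assay was run in triplicate.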

Cavia porcellus [7] = species: Cavia porcellus; experiment: Percent inhibition of LTC4-induced contraction in guinea pig parenchymal strip test, at a concentration of 22 uM,; assay type: functional; procedure, shortened: as §1
Cavia porcellus [8] = species: Cavia porcellus; experiment: Percent inhibition of LTC4-induced contraction in guinea pig parenchymal strip test, at a concentration of 12 uM; assay type: functional; procedure, shortened: as §1
Cavia porcellus [9] = species: Cavia porcellus; experiment: Percent inhibition of LTC4-induced contraction in guinea pig parenchymal strip test, at a concentration of 20 uM; assay type: functional; procedure, shortened: as §1
Cavia porcellus [10] = species: Cavia porcellus; experiment: Percent inhibition of LTC4-induced contraction in guinea pig parenchymal strip test, at a concentration of 15 uM; assay type: functional; procedure, shortened: as §1
Cavia porcellus [11] = species: Cavia porcellus; experiment: Percent inhibition of LTC4-induced contraction in guinea pig parenchymal strip test, at a concentration of 10 uM; assay type: functional; procedure, shortened: as §1
Cavia porcellus [12] = species: Cavia porcellus; experiment: Percent inhibition of LTC4-induced contraction in guinea pig parenchymal strip test, at a concentration of 8 uM; assay type: functional; procedure, shortened: as §1
Cavia porcellus [13] = species: Cavia porcellus; experiment: Percent inhibition of LTC4-induced contraction in guinea pig parenchymal strip test, at a concentration of 9 uM; assay type: functional; procedure, shortened: as §1
Cavia porcellus [14] = species: Cavia porcellus; experiment: Percent inhibition of LTC4-induced contraction in guinea pig parenchymal strip test, at a concentration of 19 uM; assay type: functional; procedure, shortened: as §1
Cavia porcellus [15] = species: Cavia porcellus; experiment: Percent inhibition of LTC4-induced contraction in guinea pig parenchymal strip test, at a concentration of 3.6 uM; assay type: functional; procedure, shortened: as §1
[16] = molecular target: T1, Polyunsaturated fatty acid 5-lipoxygenase (Rattus norvegicus); experiment: Percent inhibition of rat neutrophil 5- Lipoxygenase (5-LO) at 100 uM; procedure, shortened: as §2

Compound	inhibition at 30 µM (Cavia porcellus [1])	IC50 [2]	further results
CCCCC(C)(C)C(C)(O)c1cccc(OCc2ccccc2)c1 (centres undefined)	10%	2.4 µM	–
CCCCCC(=O)c1cccc(OCc2cccc(C(N)=O)c2)c1	5%	0.6 µM	–
CCCCCC(O)c1cccc(COc2ccccc2)c1 (centres undefined)	19%	6.7 µM	–
CCCCCC(O)c1cccc(OCc2ccc3ccccc3c2)c1 (centres undefined)	10%	5 µM	–
CCCCCC(=O)c1cccc(OCc2ccccc2)c1	–	2 µM	inhibition at 100 µM (Cavia porcellus [3]): 50%
CCCCCC(O)c1cccc(OCc2ccc(C(=O)O)cc2)c1 (centres undefined)	22%	21 µM	–
CCCCCC(O)c1cccc(OCc2cccc(C(=O)O)c2)c1 (centres undefined)	30%	–	IC50 [4]: 20.5 µM
CCCCCC(O)c1cccc(OCc2cccc(C=O)c2)c1 (centres undefined)	–	4 µM	–
CCCCC(C)C(O)c1cccc(OCc2ccccc2)c1 (centres undefined)	0%	3 µM	–
CCCCCC(O)c1cccc(OCc2ccc(OCC(=O)OC)cc2)c1 (centres undefined)	–	4.8 µM	–
CCCCCC(C)(O)c1cccc(OCc2ccccc2)c1 (centres undefined)	10%	1 µM	–
CCCCCC(O)c1cccc(OCc2cccc(CC(=O)O)c2)c1 (centres undefined)	–	2.5 µM	inhibition at 40 µM (Cavia porcellus [5]): 50%
CCCCCC(OC(C)=O)c1cccc(OCc2cccc(C(=O)OC)c2)c1 (centres undefined)	5%	5 µM	–
CCCCCC(O)c1cccc(OCc2cccc(C(=O)O)n2)c1 (centres undefined)	50%	–	IC50 [4]: 5 µM
CCCC/C=C(/C)c1ccccc1OCc1cccc(C(=O)OC)c1	7%	5 µM	–
CCCCCC(C)(O)c1cccc(OCc2ccccn2)c1 (centres undefined)	–	–	IC50 [6]: 0.43 µM; inhibition at 22 µM (Cavia porcellus [7]): 50%
CCCCCC(O)c1cccc(OCc2cccc(C(=O)OC)n2)c1 (centres undefined)	–	–	IC50 [6]: 1.9 µM
CCCC/C=C\c1cccc(OCc2ccc3ccccc3n2)c1	–	> 10 µM	inhibition at 12 µM (Cavia porcellus [8]): 50%
CCCC/C=C/c1ccc(OCc2cccc(C(=O)OC)c2)cc1	26%	> 100 µM	–

Compound	inhibition at 30 µM (Cavia porcellus [1])	IC50 [2]	further results
CCCCCC(O)c1ccccc1OCc1cccc(C(=O)OC)c1 (centres undefined)	–	3.2 µM	inhibition at 20 µM (Cavia porcellus [9]): 50%
CCCCCC(OC)c1cccc(OCc2cccc(C(=O)OC)c2)c1 (centres undefined)	22%	10 µM	–
CCCCCC(O)c1cccc(OCc2cccc(CN)c2)c1 (centres undefined)	0%	36 µM	–
CCCCC(C)(C)C(=O)c1cccc(OCc2ccccc2)c1	11%	–	IC50 [4]: 7.5 µM
CCCCC(O)c1cccc(OCc2ccccc2C(=O)OC)c1 (centres undefined)	35%	2.5 µM	–
CCCCCC(OC1CCCCO1)c1cccc(OCc2cccc(C(=O)OC)c2)c1 (centres undefined)	0%	23 µM	–
CCCCC(O)c1cccc(OCc2ccccc2CO)c1 (centres undefined)	–	–	IC50 [6]: 4 µM; inhibition at 15 µM (Cavia porcellus [10]): 50%
CCCCCC(O)c1cccc(OCc2ccc(C(=O)OC)cc2)c1 (centres undefined)	–	3.2 µM	inhibition at 10 µM (Cavia porcellus [11]): 0%
CCCCCC(C)(O)c1cccc(OCc2ccc3ccccc3n2)c1 (centres undefined)	–	–	IC50 [6]: 0.13 µM; inhibition at 8 µM (Cavia porcellus [12]): 50%
CCCCCC(O)c1cccc(Oc2ccc3ccccc3n2)c1 (centres undefined)	26%	0.35 µM	–
CCCCCC(O)c1cccc(OCc2ccccc2C(=O)O)c1 (centres undefined)	–	30 µM	inhibition at 20 µM (Cavia porcellus [9]): 50%
CCCCCC(O)c1cccc(Oc2ccccc2)c1 (centres undefined)	50%	1.2 µM	–
CCCCCC(O)c1cccc(OCc2cccnc2)c1 (centres undefined)	–	2.7 µM	inhibition at 9 µM (Cavia porcellus [13]): 50%
CCCCC(C)(C)C(O)c1cccc(OCc2cccc(C(=O)OC)c2)c1 (centres undefined)	0%	–	IC50 [6]: 2 µM
CCCCCC(O)c1cccc(/C=C\c2ccccc2)c1 (centres undefined)	5%	6.4 µM	–
CCCCC(O)c1cccc(OCc2ccccc2C(=O)O)c1 (centres undefined)	–	10 µM	inhibition at 19 µM (Cavia porcellus [14]): 50%
CCCCCC(O)c1cccc(OCc2cccc(C(=O)OC)c2)c1 (centres undefined)	20%	–	IC50 [4]: 1 µM
CCCCCC(=O)c1cccc(/C=C\c2ccccc2)c1	-20%	45 µM	–
CCCCC[C@H](O)/C=C/C=C\C/C=C\C/C=C\CCCC(=O)O [ICOMUCRET]	–	–	IC50 [6]: 1.45 µM

Compound	inhibition at 30 µM (Cavia porcellus [1])	IC50 [2]	further results
CCCCCC(O)c1cccc(OCc2cccc(CC(=O)OC)c2)c1 (centres undefined)	19%	5.8 µM	–
CCCCCC(=O)c1cccc(OCc2cccc(C#N)c2)c1	-30%	–	IC50 [6]: 6 µM
CCCCCC(O)c1cccc(OCc2cccc(C#N)c2)c1 (centres undefined)	–	17 µM	inhibition at 10 µM (Cavia porcellus [11]): 3%
CCCCCC(O)c1cccc(OCc2cccc(C#N)n2)c1 (centres undefined)	–	30 µM	inhibition at 10 µM (Cavia porcellus [11]): 36%
CCCCCC(O)c1cccc(OCc2ccccc2C(=O)OC)c1 (centres undefined)	23%	0.6 µM	–
CCCCCC(O)c1cccc(OCc2ccccc2)c1 (centres undefined)	–	2.7 µM	inhibition at 100 µM (Cavia porcellus [3]): 10%
CCCCC(C)(C)C(O)c1cccc(OCc2ccccc2)c1 (centres undefined)	–	2.5 µM	–
CCCCCC(O)c1cccc(OCc2ccc3ccccc3n2)c1 (centres undefined) [REV-5901]	–	–	inhibition at 3.6 µM (Cavia porcellus [15]): 50%
CCCCCC(=O)c1cccc(/C=C/c2ccccc2)c1	0%	> 100 µM	–
CCCCCC(O)c1cccc(O)c1 (centres undefined)	–	–	inhibition [16]: 43%
CCCCCC(O)c1cccc(OCc2cccc(C(N)=O)c2)c1 (centres undefined)	–	2 µM	inhibition at 10 µM (Cavia porcellus [11]): 0%
CCCCCC(O)c1cccc(/C=C/c2ccccc2)c1 (centres undefined)	12%	4.5 µM	–
CCCCCC(O)c1cccc(OCc2ccncc2)c1 (centres undefined)	–	2.7 µM	inhibition at 100 µM (Cavia porcellus [3]): 50%
CCCCCC(O)c1cccc(OCc2ccccn2)c1 (centres undefined)	37%	0.5 µM	–
CCCCC(OC1CCCCO1)c1cccc(OCc2ccccc2C(=O)OC)c1 (centres undefined)	–	14 µM	–
CCCCCC(=O)c1cccc(OCc2ccc3ccccc3n2)c1	–	–	IC50 [6]: 0.37 µM; inhibition at 20 µM (Cavia porcellus [9]): 50%
CCCCCC(NC)c1cccc(OCc2ccccc2)c1 (centres undefined)	50%	22 µM	–
CCCCCC(O)c1cccc(OCc2cccc(C(F)(F)F)c2)c1 (centres undefined)	10%	–	IC50 [6]: 4 µM
